Results taken from ChEMBL document CHEMBL4130545, “Lupane-Type Triterpenes of Phoradendron vernicosum” (J Nat Prod, 2017).
Values belong to the compound of their own block, whether it stands above or below them.

How the values were obtained:
HeLa [1] = assay: Antiproliferative activity in human HeLa cells by sulforhodamine B assay; assay type: functional, cell-based
Method in brief: (§1)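 Cells grown in D-MEM with 10% (v/v) FBS, 100 U/mL penicillin G and 100 μg/mL streptomycin, at 37 °C under 5% CO2 and 95% humidity. Cytotoxic and antiproliferative effects were measured by the sulforhodamine B method of Skehan et al. CC50 (cytotoxic) or IC50 (antiproliferative) is the concentration giving 50% growth reduction. Docetaxel was the positive control. Triplicate tests.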

DU-145 [2] = assay: Antiproliferative activity in human DU145 cells by sulforhodamine B assay; assay type: functional, cell-based; method in brief: as §1
[3] = Selectivity index, ratio of cytotoxic CC50 for African green monkey Vero cells to cytotoxic CC50 for human KB cells; assay type: toxicity; conditions: Vero cells versus KB cells, read-out: Selectivity Index
Method in brief: (§2)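 Selectivity index for harmfulness to normal cells: the normal-cell (Vero or HEK293) CC50 or IC50 over the cancer-cell value from the same assay type. Each value is from sulforhodamine B growth-reduction tests done in triplicate in D-MEM/10% FBS at 37 °C, 5% CO2.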

MCF7 [4] = assay: Cytotoxic activity in human MCF7 cells by sulforhodamine B assay; assay type: functional
Method in brief: (§3)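 Cell lines grown in D-MEM with 10% (v/v) FBS, 100 U/mL penicillin G and 100 μg/mL streptomycin at 37 °C, 5% CO2, 95% humidity. Cytotoxicity was measured by the Skehan method. CC50 was taken as the concentration that reduces cell growth by 50%. Docetaxel served as positive control, and each test was run in triplicate.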

[5] = Selectivity index, ratio of antiproliferative IC50 for HEK293 cells to antiproliferative IC50 for human KB cells; assay type: toxicity; conditions: HEK293 cells versus KB cells, read-out: Ratio IC50; method in brief: as §2
[6] = Selectivity index, ratio of cytotoxic CC50 for HEK293 cells to cytotoxic CC50 for human SiHa cells; assay type: toxicity; conditions: HEK293 cells versus SiHa cells, read-out: Selectivity Index; method in brief: as §2
[7] = Selectivity index, ratio of antiproliferative IC50 for HEK293 cells to antiproliferative IC50 for human SiHa cells; assay type: toxicity; conditions: HEK293 cells versus SiHa cells, read-out: Ratio IC50; method in brief: as §2
SiHa [8] = assay: Antiproliferative activity in human SiHa cells by sulforhodamine B assay; assay type: functional, cell-based; method in brief: as §1
[9] = Selectivity index, ratio of antiproliferative IC50 for African green monkey Vero cells to antiproliferative IC50 for human KB cells; assay type: toxicity; conditions: Vero cells versus KB cells, read-out: Ratio IC50; method in brief: as §2
[10] = Selectivity index, ratio of cytotoxic CC50 for HEK293 cells to cytotoxic CC50 for human HeLa cells; assay type: toxicity; conditions: HEK293 cells versus HeLa cells, read-out: Selectivity Index; method in brief: as §2
KB [11] = assay: Cytotoxic activity in human KB cells by sulforhodamine B assay; assay type: functional; method in brief: as §3
[12] = Cytotoxic activity in African green monkey Vero cells by sulforhodamine B assay; assay type: cell-based; conditions: chlorocebus sabaeus; method in brief: as §1
[13] = Selectivity index, ratio of cytotoxic CC50 for African green monkey Vero cells to cytotoxic CC50 for human MCF7 cells; assay type: toxicity; conditions: Vero cells versus MCF7 cells, read-out: Selectivity Index; method in brief: as §2
SiHa [14] = assay: Cytotoxic activity in human SiHa cells by sulforhodamine B assay; assay type: functional; method in brief: as §3
[15] = Selectivity index, ratio of cytotoxic CC50 for HEK293 cells to cytotoxic CC50 for human MCF7 cells; assay type: toxicity; conditions: HEK293 cells versus MCF7 cells, read-out: Selectivity Index; method in brief: as §2
HEp-2 [16] = assay: Antiproliferative activity in human Hep2 cells by sulforhodamine B assay; assay type: functional, cell-based; method in brief: as §1
[17] = Selectivity index, ratio of cytotoxic CC50 for African green monkey Vero cells to cytotoxic CC50 for human HeLa cells; assay type: toxicity; conditions: Vero cells versus HeLa cells, read-out: Selectivity Index; method in brief: as §2
[18] = Selectivity index, ratio of cytotoxic CC50 for African green monkey Vero cells to cytotoxic CC50 for human SiHa cells; assay type: toxicity; conditions: Vero cells versus SiHa cells, read-out: Selectivity Index; method in brief: as §2
[19] = Selectivity index, ratio of antiproliferative IC50 for African green monkey Vero cells to antiproliferative IC50 for human HeLa cells; assay type: toxicity; conditions: Vero cells versus HeLa cells, read-out: Ratio IC50; method in brief: as §2
HEK293 = assay: Antiproliferative activity in HEK293 cells by sulforhodamine B assay; assay type: cell-based; conditions: Homo sapiens; method in brief: as §1
[20] = Selectivity index, ratio of antiproliferative IC50 for HEK293 cells to antiproliferative IC50 for human HeLa cells; assay type: toxicity; conditions: HEK293 cells versus HeLa cells, read-out: Ratio IC50; method in brief: as §2
[21] = Selectivity index, ratio of antiproliferative IC50 for HEK293 cells to antiproliferative IC50 for human MCF7 cells; assay type: toxicity; conditions: HEK293 cells versus MCF7 cells, read-out: Ratio IC50; method in brief: as §2
MDA-MB-231 [22] = assay: Cytotoxic activity in human MDA-MB-231 cells by sulforhodamine B assay; assay type: functional; method in brief: as §3
MDA-MB-231 [23] = assay: Antiproliferative activity in human MDA-MB-231 cells by sulforhodamine B assay; assay type: functional, cell-based; method in brief: as §1
[24] = Selectivity index, ratio of cytotoxic CC50 for African green monkey Vero cells to cytotoxic CC50 for human Hep2 cells; assay type: toxicity; conditions: Vero cells versus Hep2 cells, read-out: Selectivity Index
[25] = Selectivity index, ratio of cytotoxic CC50 for HEK293 cells to cytotoxic CC50 for human KB cells; assay type: toxicity; conditions: HEK293 cells versus KB cells, read-out: Selectivity Index; method in brief: as §2
Vero = assay: Antiproliferative activity in African green monkey Vero cells by sulforhodamine B assay; assay type: cell-based; conditions: Chlorocebus sabaeus; method in brief: as §1
[26] = Selectivity index, ratio of cytotoxic CC50 for HEK293 cells to cytotoxic CC50 for human MDA-MB-231 cells; assay type: toxicity; conditions: HEK293 cells versus MDA-MB-231 cells, read-out: Selectivity Index; method in brief: as §2
[27] = Selectivity index, ratio of cytotoxic CC50 for African green monkey Vero cells to cytotoxic CC50 for human MDA-MB-231 cells; assay type: toxicity; conditions: Vero cells versus MDA-MB-231 cells, read-out: Selectivity Index; method in brief: as §2
KB [28] = assay: Antiproliferative activity in human KB cells by sulforhodamine B assay; assay type: functional, cell-based; method in brief: as §1
[29] = Cytotoxic activity in HEK293 cells by sulforhodamine B assay; assay type: cell-based; conditions: human; method in brief: as §1
HEp-2 [30] = assay: Cytotoxic activity in human Hep2 cells by sulforhodamine B assay; assay type: functional; method in brief: as §3
DU-145 [31] = assay: Cytotoxic activity in human DU145 cells by sulforhodamine B assay; assay type: functional; method in brief: as §3
MCF7 [32] = assay: Antiproliferative activity in human MCF7 cells by sulforhodamine B assay; assay type: functional, cell-based; method in brief: as §1
[33] = Selectivity index, ratio of cytotoxic CC50 for HEK293 cells to cytotoxic CC50 for human Hep2 cells; assay type: toxicity; conditions: HEK293 cells versus Hep2 cells, read-out: Selectivity Index; method in brief: as §2
[34] = Selectivity index, ratio of antiproliferative IC50 for African green monkey Vero cells to antiproliferative IC50 for human MCF7 cells; assay type: toxicity; conditions: Vero cells versus MCF7 cells, read-out: Ratio IC50; method in brief: as §2
HeLa [35] = assay: Cytotoxic activity in human HeLa cells by sulforhodamine B assay; assay type: functional; method in brief: as §3
[36] = Selectivity index, ratio of antiproliferative IC50 for African green monkey Vero cells to antiproliferative IC50 for human SiHa cells; assay type: toxicity; conditions: Vero cells versus SiHa cells, read-out: Ratio IC50; method in brief: as §2
[37] = Selectivity index, ratio of antiproliferative IC50 for HEK293 cells to antiproliferative IC50 for human DU145 cells; assay type: toxicity; conditions: HEK293 cells versus DU145 cells, read-out: Ratio IC50
[38] = Selectivity index, ratio of antiproliferative IC50 for African green monkey Vero cells to antiproliferative IC50 for human Hep2 cells; assay type: toxicity; conditions: Vero cells versus Hep2 cells, read-out: Ratio IC50; method in brief: as §2
[39] = Selectivity index, ratio of cytotoxic CC50 for African green monkey Vero cells to cytotoxic CC50 for human DU145 cells; assay type: toxicity; conditions: Vero cells versus DU145 cells, read-out: Selectivity Index; method in brief: as §2
[40] = Selectivity index, ratio of cytotoxic CC50 for HEK293 cells to cytotoxic CC50 for human DU145 cells; assay type: toxicity; conditions: HEK293 cells versus DU145 cells, read-out: Selectivity Index
[41] = Selectivity index, ratio of antiproliferative IC50 for African green monkey Vero cells to antiproliferative IC50 for human MDA-MB-231 cells; assay type: toxicity; conditions: Vero cells versus MDA-MB-231 cells, read-out: Ratio IC50
[42] = Selectivity index, ratio of antiproliferative IC50 for HEK293 cells to antiproliferative IC50 for human Hep2 cells; assay type: toxicity; conditions: HEK293 cells versus Hep2 cells, read-out: Ratio IC50
[43] = Selectivity index, ratio of antiproliferative IC50 for HEK293 cells to antiproliferative IC50 for human MDA-MB-231 cells; assay type: toxicity; conditions: HEK293 cells versus MDA-MB-231 cells, read-out: Ratio IC50
[44] = Selectivity index, ratio of antiproliferative IC50 for African green monkey Vero cells to antiproliferative IC50 for human DU145 cells; assay type: toxicity; conditions: Vero cells versus DU145 cells, read-out: Ratio IC50

Compound: C=C(C)[C@@H]1CC[C@]2(C(=O)O)CC[C@]3(C)[C@H](CC[C@@H]4[C@@]5(C)CC[C@H](O)C(C)(C)[C@@H]5CC[C@]43C)[C@@H]12 [BETULINIC ACID]
- IC50 (HeLa [1]): 47600 nM
- IC50 (DU-145 [2]): > 500000 nM
- selectivity ratio [3]: 2.4
- CC50 (MCF7 [4]): 49600 nM
- selectivity ratio [5]: 12
- selectivity ratio [6]: 2.8
- selectivity ratio [7]: 4.8
- IC50 (SiHa [8]): 70100 nM
- selectivity ratio [9]: 2.6
- selectivity ratio [10]: 2.5
- CC50 (KB [11]): 15600 nM
- CC50 [12]: 38100 nM
- selectivity ratio [13]: 0.7
- CC50 (SiHa [14]): 28900 nM
- selectivity ratio [15]: 1.6
- IC50 (HEp-2 [16]): > 500000 nM
- selectivity ratio [17]: 1.6
- selectivity ratio [18]: 13
- selectivity ratio [19]: 1.5
- IC50 (HEK293): 336000 nM
- selectivity ratio [20]: 7
- selectivity ratio [21]: 6
- CC50 (MDA-MB-231 [22]): 94300 nM
- IC50 (MDA-MB-231 [23]): > 500000 nM
- selectivity ratio [24]: 1.3
- selectivity ratio [25]: 5.1
- IC50 (Vero): 72100 nM
- selectivity ratio [26]: 0.8
- selectivity ratio [27]: 0.4
- IC50 (KB [28]): 28100 nM
- CC50 [29]: 80000 nM
- CC50 (HEp-2 [30]): 48200 nM
- CC50 (DU-145 [31]): > 500000 nM
- IC50 (MCF7 [32]): 56300 nM
- selectivity ratio [33]: 1.6
- selectivity ratio [34]: 1.3
- CC50 (HeLa [35]): 32600 nM
- selectivity ratio [36]: 1

- IC50 (HeLa [1]): 70 nM
- IC50 (DU-145 [2]): 10 nM
- IC50 (MDA-MB-231 [23]): 70 nM
- IC50 (KB [28]): 50 nM
- IC50 (MCF7 [32]): 10 nM
Compound: CC(=O)O[C@@]12CO[C@@H]1C[C@H](O)[C@@]1(C)C(=O)[C@H](O)C3=C(C)[C@@H](OC(=O)[C@H](O)[C@@H](NC(=O)OC(C)(C)C)c4ccccc4)C[C@@](O)([C@@H](OC(=O)c4ccccc4)[C@H]21)C3(C)C [DOCETAXEL ANHYDROUS]
- selectivity ratio [37]: 11
- selectivity ratio [3]: 7.2
- CC50 (MCF7 [4]): 10 nM
- selectivity ratio [5]: 2.2
- selectivity ratio [6]: 7.3
- selectivity ratio [38]: 2.2
- selectivity ratio [7]: 1.2
- IC50 (SiHa [8]): 90 nM
- selectivity ratio [9]: 2.6
- selectivity ratio [10]: 17.7
- selectivity ratio [39]: 1.6
- CC50 (KB [11]): 180 nM
- selectivity ratio [40]: 2
- CC50 [12]: 1300 nM
- selectivity ratio [13]: 130
- CC50 (SiHa [14]): 220 nM
- selectivity ratio [15]: 160
- IC50 (HEp-2 [16]): 60 nM
- selectivity ratio [41]: 1.9
- selectivity ratio [42]: 1.8
- selectivity ratio [17]: 14.4
- selectivity ratio [18]: 5.9
- selectivity ratio [19]: 1.9
- IC50 (HEK293): 110 nM
- selectivity ratio [43]: 1.6
- selectivity ratio [20]: 1.6
- selectivity ratio [21]: 11
- CC50 (MDA-MB-231 [22]): 190 nM
- selectivity ratio [24]: 21.6
- selectivity ratio [25]: 8.8
- IC50 (Vero): 130 nM
- selectivity ratio [26]: 8.4
- selectivity ratio [27]: 6.8
- selectivity ratio [44]: 13
- CC50 [29]: 1600 nM
- CC50 (HEp-2 [30]): 60 nM
- CC50 (DU-145 [31]): 810 nM
- selectivity ratio [33]: 26.6
- selectivity ratio [34]: 13
- CC50 (HeLa [35]): 90 nM
- selectivity ratio [36]: 1.4
